# From ChEMBL document CHEMBL3397004, “Furan-based acetylating agent for the chemical modification of proteins” (Bioorg Med Chem, 2015)
# Calls of active or inactive are those of the source. The rule behind the calls is not given here.
# Assays:
# [1] = biological target: Cytochrome c (Bos taurus) (UniProt P62894); assay: Induction of chemical modification in bovine heart cytochrome c in phosphate buffer assessed as disappearance of peak at 530 nm and appearance of new peaks at 522 and 551 nm at pH 7.4 after overnight incubation by UV-vis spectrophotometry
# Sequence of Cytochrome c (Bos taurus) (P62894 whole entry): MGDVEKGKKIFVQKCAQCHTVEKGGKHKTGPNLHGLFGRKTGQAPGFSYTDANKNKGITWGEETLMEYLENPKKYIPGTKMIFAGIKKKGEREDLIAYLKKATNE
# How it was run: (§1)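 Cytochrome c (50 µM) incubated overnight at 37 °C, pH 7.4, with 2 mM BAMF or 2 mM aspirin in phosphate buffer. UV–vis spectra recorded about 350–600 nm (Soret and Q-band region) and compared with native protein.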
# [2] = biological target: Cytochrome c (Bos taurus) (UniProt P62894); assay: Induction of chemical modification in bovine heart cytochrome c in phosphate buffer assessed as appearance of new peak at 414 nm at 2 mM at pH 7.4 after overnight incubation by UV-vis spectrophotometry; how it was run: as §1
# [3] = biological target: Cytochrome c (Bos taurus) (UniProt P62894); assay: Induction of chemical modification in bovine heart cytochrome c tertiary structure in phosphate buffer assessed as intact band at 695 nm at pH 7.4 after overnight incubation by UV-vis spectrophotometry
# How it was run: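 Cytochrome c modified overnight at 37 °C in 50 mM phosphate pH 7.4 with BAMF. UV–vis absorbance scanned 600–800 nm to monitor the 695 nm Met-80–heme ligand band, compared with native protein.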
# [4] = biological target: Cytochrome c (Bos taurus) (UniProt P62894); assay: Induction of chemical modification in bovine heart cytochrome c in phosphate buffer assessed as adduct formation at heme center at 2 mM at pH 7.4 after 1 hr by UV-vis spectrophotometry
# How it was run: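 Cytochrome c treated with 2 mM acetylating agent in phosphate buffer pH 7.4. Heme redox/reduction kinetics followed by absorbance at 550 nm over 1 h, with aspirin at 2 mM as the reference acetylating agent.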
# [5] = biological target: Cytochrome c (Bos taurus) (UniProt P62894); assay: Induction of chemical modification in bovine heart cytochrome c assessed as change in negative peaks of at 282 nm and 289 nm of tyrosyl side chains at 0.3 to 1.2 mM by circular dichroism analysis
# [6] = biological target: Cytochrome c (Bos taurus) (UniProt P62894); assay: Induction of chemical modification in bovine heart cytochrome c tertiary structure assessed as effect on adduct formation at 0.3 to 1.2 mM by circular dichroism analysis
# [7] = biological target: Lysozyme C (Gallus gallus) (UniProt P00698); assay: Induction of chemical modification in chicken egg white lysozyme tertiary structure assessed as effect on adduct formation at 0.3 to 1.2 mM by circular dichroism analysis
# Sequence of Lysozyme C (Gallus gallus) (P00698 whole entry): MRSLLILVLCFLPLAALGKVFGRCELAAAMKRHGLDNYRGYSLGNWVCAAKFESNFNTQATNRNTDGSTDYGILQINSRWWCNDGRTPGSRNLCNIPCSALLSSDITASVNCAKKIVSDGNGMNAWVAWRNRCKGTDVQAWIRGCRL
# [8] = biological target: Cytochrome c (Bos taurus) (UniProt P62894); assay: Induction of chemical modification in bovine heart cytochrome c assessed as exposure of hydrophobic core at 0.3 to 1.2 mM by ANS staining-based fluorescence assay
# How it was run: (§2)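 Proteins (50 µM) modified overnight at 37 °C with BAMF (0.3–1.2 mM) in 50 mM phosphate pH 7.4, then measured at 5 µM. ANS was used at 16-fold over protein. Excitation 360 nm, emission 400–600 nm, slits 10 nm, 3 mm quartz cell. Blanks subtracted, each spectrum at least three times.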
# [9] = biological target: Lysozyme C (Gallus gallus) (UniProt P00698); assay: Induction of chemical modification in chicken egg white lysozyme assessed as exposure of hydrophobic core at 0.3 to 1.2 mM by ANS staining-based fluorescence assay; how it was run: as §2
# [10] = biological target: Cytochrome c (Bos taurus) (UniProt P62894); assay: Induction of chemical modification in bovine heart cytochrome c assessed as denaturation temperature at 0.3 mM by UV-vis spectrophotometry (Tm = 56.5 +/- 0.1 degC)
# [11] = biological target: Cytochrome c (Bos taurus) (UniProt P62894); assay: Induction of chemical modification in bovine heart cytochrome c assessed as denaturation temperature at 0.6 mM by UV-vis spectrophotometry (Tm = 56.5 +/- 0.1 degC)
# [12] = biological target: Cytochrome c (Bos taurus) (UniProt P62894); assay: Induction of chemical modification in bovine heart cytochrome c assessed as denaturation temperature at 0.9 mM by UV-vis spectrophotometry (Tm = 56.5 +/- 0.1 degC)
# [13] = biological target: Cytochrome c (Bos taurus) (UniProt P62894); assay: Induction of chemical modification in bovine heart cytochrome c assessed as denaturation temperature at 1.2 mM by UV-vis spectrophotometry (Tm = 56.5 +/- 0.1 degC)
# [14] = biological target: Lysozyme C (Gallus gallus) (UniProt P00698); assay: Induction of chemical modification in chicken egg white lysozyme assessed as effect on enzyme activity at 0.3 to 1.2 mM by UV-vis spectrophotometry
# How it was run: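 Lysozyme (50 µM) modified overnight at 37 °C with 0.3, 0.6, 0.9 or 1.2 mM BAMF in 50 mM phosphate pH 7.4. Hydrolytic activity read turbidimetrically as the fall in A450 of a bacterial cell suspension over 1500 s. Specific activity plotted against BAMF concentration.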
# [15] = biological target: Cytochrome c (Bos taurus) (UniProt P62894); assay: Induction of chemical modification in bovine heart cytochrome c assessed as additional peaks at 1.2 mM at pH 7.4 by ESI-MS spectroscopic technique
# [16] = biological target: Cytochrome c (Bos taurus) (UniProt P62894); assay: Induction of chemical modification in bovine heart cytochrome c in phosphate buffer assessed as appearance of new peak at 413 nm at 2 mM at pH 7.4 after overnight incubation by UV-vis spectrophotometry; how it was run: as §1
Activity [1],Activity [2],Activity [3],Activity [4],Activity [5],Activity [6],Activity [7],Activity [8],Activity [9],Tm [10] [°C],Tm [11] [°C],Tm [12] [°C],Tm [13] [°C],Activity [14],Activity [15],Activity [16],SMILES
Active,Active,inactive,Active,inactive,inactive,inactive,inactive,inactive,54.8,54.7,53.8,53,inactive,Active,–,CC(=O)OCc1ccc(COC(C)=O)o1
–,–,–,–,–,–,–,–,–,–,–,–,–,–,–,Active,CC(=O)Oc1ccccc1C(=O)O
